# Experiments:
# Rattus norvegicus [1] = assay: Ratio of biodistribution of the radio labelled compound ([125I]IPAPP) in rat brain to rat blood after 15 min of intravenous injection; assay type: ADME, organism-based
# Outline: (§1)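 Rats, three per time point, received the radioligand in 0.2 mL saline into the femoral vein under ether anesthesia. They were killed by cardiac excision at 2, 15 or 30 min. Brain and blood were removed and gamma-counted at about 50% efficiency. Percent dose per organ was taken as tissue counts divided by diluted aliquots of the injected material.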
# Rattus norvegicus [2] = assay: Biodistribution of the radio labelled compound (azido-[125I]-IPAPP) in rat muscle after 15 min of intravenous injection; assay type: ADME, organism-based, Muscle tissue; settings: in vivo
# Outline: (§2)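 Rats received the radioligand in 0.2 mL saline into the femoral vein under ether anesthesia. They were killed by cardiac excision at set times post-injection. Organs were removed and gamma-counted at about 50% efficiency. % dose/organ was calculated against diluted aliquots of the injected material. Values are the average of three rats.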
# Rattus norvegicus [3] = assay: Biodistribution of the radio labelled compound (azido-[125I]-IPAPP) in rat lungs after 30 min of intravenous injection; assay type: ADME, organism-based, Lung; settings: in vivo, 0.5 h; outline: as §2
# Rattus norvegicus [4] = assay: Biodistribution of the radio labelled compound (azido-[125I]-IPAPP) in rat liver after 30 min of intravenous injection; assay type: ADME, organism-based; settings: in vivo, 0.5 h; outline: as §2
# Rattus norvegicus [5] = assay: Biodistribution of the radio labelled compound (azido-[125I]-IPAPP) in rat blood after 15 min of intravenous injection; assay type: ADME, organism-based; settings: in vivo; outline: as §2
# Rattus norvegicus [6] = assay: Biodistribution of the radio labelled compound (azido-[125I]-IPAPP) in rat lungs after 15 min of intravenous injection; assay type: ADME, organism-based, Lung; settings: in vivo; outline: as §2
# Rattus norvegicus [7] = assay: Biodistribution of the radio labelled compound (azido-[125I]-IPAPP) in rat heart after 30 min of intravenous injection; assay type: ADME, organism-based; settings: in vivo, 0.5 h; outline: as §2
# Rattus norvegicus [8] = assay: Biodistribution of the radio labelled compound (azido-[125I]-IPAPP) in rat brain after 15 min of intravenous injection; assay type: ADME, organism-based; settings: in vivo; outline: as §2
# Rattus norvegicus [9] = assay: Biodistribution of the radio labelled compound (azido-[125I]-IPAPP) in rat heart after 15 min of intravenous injection; assay type: ADME, organism-based; settings: in vivo; outline: as §2
# Rattus norvegicus [10] = assay: Ratio of biodistribution of the radio labelled compound ([125I]IPAPP) in rat brain to rat blood after 2 min of intravenous injection; assay type: ADME, organism-based; outline: as §1
# Rattus norvegicus [11] = assay: Biodistribution of the radio labelled compound (azido-[125I]-IPAPP) in rat liver after 15 min of intravenous injection; assay type: ADME, organism-based; settings: in vivo; outline: as §2
# Rattus norvegicus [12] = assay: Biodistribution of the radio labelled compound (azido-[125I]-IPAPP) in rat brain after 30 min of intravenous injection; assay type: ADME, organism-based; settings: in vivo, 0.5 h; outline: as §2
# Rattus norvegicus [13] = assay: Biodistribution of the radio labelled compound (azido-[125I]-IPAPP) in rat blood after 2 min of intravenous injection; assay type: ADME, organism-based; settings: in vivo; outline: as §2
# Rattus norvegicus [14] = assay: Biodistribution of the radio labelled compound (azido-[125I]-IPAPP) in rat blood after 30 min of intravenous injection; assay type: ADME, organism-based; settings: in vivo, 0.5 h; outline: as §2
# Rattus norvegicus [15] = assay: Biodistribution of the radio labelled compound (azido-[125I]-IPAPP) in rat muscle after 2 min of intravenous injection; assay type: ADME, organism-based, Muscle tissue; settings: in vivo; outline: as §2
# Rattus norvegicus [16] = assay: Biodistribution of the radio labelled compound (azido-[125I]-IPAPP) in rat lungs after 2 min of intravenous injection; assay type: ADME, organism-based, Lung; settings: in vivo; outline: as §2
# Rattus norvegicus [17] = assay: Biodistribution of the radio labelled compound (azido-[125I]-IPAPP) in rat muscle after 30 min of intravenous injection; assay type: ADME, organism-based, Muscle tissue; settings: in vivo, 0.5 h; outline: as §2
# Rattus norvegicus [18] = assay: Biodistribution of the radio labelled compound (azido-[125I]-IPAPP) in rat brain after 2 min of intravenous injection; assay type: ADME, organism-based; settings: in vivo; outline: as §2
# Rattus norvegicus [19] = assay: Biodistribution of the radio labelled compound (azido-[125I]-IPAPP) in rat heart after 2 min of intravenous injection; assay type: ADME, organism-based; settings: in vivo; outline: as §2
# Rattus norvegicus [20] = assay: Biodistribution of the radio labelled compound (azido-[125I]-IPAPP) in rat liver after 2 min of intravenous injection; assay type: ADME, organism-based; settings: in vivo; outline: as §2
# Rattus norvegicus [21] = assay: Ratio of biodistribution of the radio labelled compound ([125I]IPAPP) in rat brain to rat blood after 30 min of intravenous injection; assay type: ADME, organism-based; settings: 0.5 h; outline: as §1
# Rattus norvegicus [22] = assay: Ratio of biodistribution of the radio labelled compound (azido-[125I]-IPAPP) in rat brain to rat blood after 30 min of intravenous injection; assay type: ADME, organism-based; settings: 0.5 h
# Rattus norvegicus [23] = assay: Ratio of biodistribution of the radio labelled compound (azido-[125I]-IPAPP) in rat brain to rat blood after 15 min of intravenous injection; assay type: ADME, organism-based
# Rattus norvegicus [24] = assay: Ratio of biodistribution of the radio labelled compound (azido-[125I]-IPAPP) in rat brain to rat blood after 2 min of intravenous injection; assay type: ADME, organism-based
Dose/organ (Rattus norvegicus [2]) [%],Dose/organ (Rattus norvegicus [3]) [%],Dose/organ (Rattus norvegicus [4]) [%],Dose/organ (Rattus norvegicus [5]) [%],Dose/organ (Rattus norvegicus [6]) [%],Dose/organ (Rattus norvegicus [7]) [%],Dose/organ (Rattus norvegicus [8]) [%],Dose/organ (Rattus norvegicus [9]) [%],Dose/organ (Rattus norvegicus [11]) [%],Dose/organ (Rattus norvegicus [12]) [%],Dose/organ (Rattus norvegicus [13]) [%],Dose/organ (Rattus norvegicus [14]) [%],Dose/organ (Rattus norvegicus [15]) [%],Dose/organ (Rattus norvegicus [16]) [%],Dose/organ (Rattus norvegicus [17]) [%],Dose/organ (Rattus norvegicus [18]) [%],Dose/organ (Rattus norvegicus [19]) [%],Dose/organ (Rattus norvegicus [20]) [%],Compound,further results
13.6,4.16,18.9,2.23,3.15,0.262,0.91,0.309,19.4,0.935,6.99,1.96,6.51,14.2,11.8,1.68,2.34,13.1,Nc1ccc(CCN2CCN(c3cccc(C(F)(F)F)c3)CC2)cc1I,Ratio (Rattus norvegicus [1]): 4.92; Ratio (Rattus norvegicus [10]): 2.63; Ratio (Rattus norvegicus [21]): 4.76
16.6,1.73,28.5,3.21,2.15,0.372,0.667,0.548,34.3,0.75,9.74,2.76,11.8,6.5,14.4,0.503,1.4,32.5,[N-]=[N+]=Nc1ccc(CCN2CCN(c3cccc(C(F)(F)F)c3)CC2)cc1I,Ratio (Rattus norvegicus [22]): 2.53; Ratio (Rattus norvegicus [23]): 1.99; Ratio (Rattus norvegicus [24]): 0.499

# — ChEMBL document CHEMBL1124409, “Preparation and biodistribution of 1-[2-(3-[125I]iodo-4-aminophenyl)ethyl]-4-[3-(trifluoromethyl) phenyl]piperazine and 1-[2-(3-[125I]iodo-4-azidophenyl)ethyl]-4-[3-(trifluoromethyl)phenyl] piperazine” (J Med Chem, 1989)
